Measurements published in ChEMBL document CHEMBL1127399, “4,7 beta-Dimethyl-4-azacholestan-3-one (MK-386) and related 4-azasteroids as selective inhibitors of human type 1 5 alpha-reductase” (J Med Chem, 1994).
pIC50: −log10 of the molar value.

Assays:
[1] = biological target: T1, 3-oxo-5-alpha-steroid 4-dehydrogenase 2 (Homo sapiens, UniProt P31213); test: Inhibition of type 2 steroid-5-alpha-reductase
T1 sequence (P31213 whole entry): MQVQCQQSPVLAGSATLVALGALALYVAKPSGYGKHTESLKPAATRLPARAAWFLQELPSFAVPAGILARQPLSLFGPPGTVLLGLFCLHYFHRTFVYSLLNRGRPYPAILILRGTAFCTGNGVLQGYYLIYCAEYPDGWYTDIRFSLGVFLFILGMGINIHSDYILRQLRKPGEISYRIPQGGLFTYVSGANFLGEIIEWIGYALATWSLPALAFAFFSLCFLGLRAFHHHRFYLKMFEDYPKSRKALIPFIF
How it was run: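 Baculovirus-expressed recombinant human type 2 5α-reductase preincubated 18 h at 4 °C with inhibitor (1–10 000 nM, serially diluted from ethanol) in 40 mM sodium citrate pH 5.5, 500 μM NADPH, 1 mM DTT, 1 mg/mL BSA. Conversion of [7-³H]testosterone to DHT monitored by HPLC. IC50 averaged over at least three determinations.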

[2] = biological target: T2, 3-oxo-5-alpha-steroid 4-dehydrogenase 1 (Homo sapiens, UniProt P18405); test: Inhibition of type 1 steroid-5-alpha-reductase
T2 sequence (P18405 whole entry): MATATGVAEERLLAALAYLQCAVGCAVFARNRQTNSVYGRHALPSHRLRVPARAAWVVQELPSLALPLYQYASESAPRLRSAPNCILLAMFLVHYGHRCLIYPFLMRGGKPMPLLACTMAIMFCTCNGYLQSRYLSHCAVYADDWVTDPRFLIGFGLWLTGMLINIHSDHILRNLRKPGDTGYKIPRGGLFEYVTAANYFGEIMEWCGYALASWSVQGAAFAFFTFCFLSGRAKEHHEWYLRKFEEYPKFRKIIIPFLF
How it was run: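 Baculovirus-expressed recombinant human type 1 5α-reductase preincubated 18 h at 4 °C with inhibitor (0.1–1000 nM, serial dilutions from ethanol) in 40 mM sodium phosphate pH 7.0, 500 μM NADPH, 1 mM DTT, 1 mg/mL BSA. Reaction started with [7-³H]testosterone (final 0.3 μM) plus NADPH, 90 min at 37 °C; T and DHT separated by HPLC. IC50, mean of ≥3 determinations.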

SMILES | pIC50 [1] | pIC50 [2]
CC[C@H]1CC2N(C)C(=O)CC[C@]2(C)C2CC[C@]3(C)C(C(C)CCCC(C)C)CCC3C21 (stereo not given in full) | 6.48 | 8.24
CC(C)CCCC(C)C1CCC2C3C(CC[C@]12C)[C@@]1(C)CCC(=O)NC1C[C@@H]3C (stereo not given in full) | 6.55 | 8.59
CC[C@H]1CC2NC(=O)CC[C@]2(C)C2CC[C@]3(C)C(C(C)CCCC(C)C)CCC3C21 (stereo not given in full) | 6.55 | 8.57
CCC[C@H]1CC2N(C)C(=O)CC[C@]2(C)C2CC[C@]3(C)C(C(C)CCCC(C)C)CCC3C21 (stereo not given in full) | 6.24 | 7.70
CCN1C(=O)CC[C@]2(C)C3CC[C@]4(C)C(C(C)CCCC(C)C)CCC4C3[C@@H](C)CC12 (stereo not given in full) | 5.86 | 8.48
CCC[C@H]1CC2NC(=O)CC[C@]2(C)C2CC[C@]3(C)C(C(C)CCCC(C)C)CCC3C21 (stereo not given in full) | 5.96 | 8.02
CC(C)CCCC(C)C1CCC2C3C(CC[C@]12C)[C@@]1(C)CCC(=O)N(C)C1=C[C@@H]3C (stereo not given in full) | 6.83 | 9.22
CC(C)CCCC(C)C1CCC2C3CCC4N(C)C(=O)CC[C@]4(C)C3CC[C@]12C (stereo not given in full) | 6.66 | 8.77
CCC[C@H]1C=C2N(C)C(=O)CC[C@]2(C)C2CC[C@]3(C)C(C(C)CCCC(C)C)CCC3C21 (stereo not given in full) | 8.27 | 8.08
CC(C)CCCC(C)C1CCC2C3C(CC[C@]12C)[C@@]1(C)C=CC(=O)NC1C[C@@H]3C (stereo not given in full) | 6.53 | 8.80
CC(C)CCCC(C)C1CCC2C3C(CC[C@]12C)[C@@]1(C)CCC(=O)N(C)C1=C[C@@H]3c1ccccc1 (stereo not given in full) | 5.66 | < 6.00
CN1C(=O)CC[C@@H]2c3ccc(Cl)cc3CC[C@H]21 [BEXLOSTERIDE] | 5.76 | 8.07
CC(C)CCCC(C)C1CCC2C3CCC4NC(=O)C=C[C@]4(C)C3CC[C@]12C (stereo not given in full) |  | 8.30
CC(C)CCCC(C)C1CCC2C3C(CC[C@]12C)[C@@]1(C)CCC(=O)NC1=C[C@@H]3c1ccccc1 (stereo not given in full) | 5.87 | < 6.00
CC(C)CCCC(C)C1CCC2C3CCC4NC(=O)CC[C@]4(C)C3CC[C@]12C (stereo not given in full) | 6.66 | 8.59
CC(C)(C)NC(=O)[C@H]1CC[C@H]2[C@@H]3CC=C4C=C(C(=O)O)CC[C@]4(C)[C@H]3CC[C@]12C [EPRISTERIDE] | 9.22 | < 6.00
C=CCN1C(=O)CC[C@]2(C)C3CC[C@]4(C)C(C(C)CCCC(C)C)CCC4C3[C@@H](C)CC12 (stereo not given in full) | 5.89 | 7.38
CC(C)CCCC(C)C1CCC2C3C(CC[C@]12C)[C@@]1(C)CCC(=O)NC1=C[C@@H]3C (stereo not given in full) | 6.07 | 8.60
CC(C)CCCC(C)C1CCC2C3CC=C4N(C)C(=O)CC[C@]4(C)C3CC[C@]12C (stereo not given in full) |  | 8.37
CC(C)(C)NC(=O)[C@H]1CC[C@H]2[C@@H]3CC[C@H]4NC(=O)C=C[C@]4(C)[C@H]3CC[C@]12C [FINASTERIDE] | > 10.00 | 7.28
CCC[C@H]1C=C2NC(=O)CC[C@]2(C)C2CC[C@]3(C)C(C(C)CCCC(C)C)CCC3C21 (stereo not given in full) | 6.15 | 7.24
CC(C)CCCC(C)C1CCC2C3C(CC[C@]12C)[C@@]1(C)C=CC(=O)N(C)C1C[C@@H]3C (stereo not given in full) | 6.90 | 8.70
CC[C@H]1C=C2NC(=O)CC[C@]2(C)C2CC[C@]3(C)C(C(C)CCCC(C)C)CCC3C21 (stereo not given in full) | 5.98 | 8.07
CC(C)CCCC(C)C1CCC2C3C(CC[C@]12C)[C@@]1(C)CCC(=O)NC1C[C@@H]3c1ccccc1 (stereo not given in full) | 6.35 | < 6.00
CC(C)CCCC(C)[C@H]1CCC2C3C(CC[C@@]21C)[C@@]1(C)CCC(=O)N(C)C1C[C@@H]3C (stereo not given in full) | 6.81 | 9.05
CC[C@H]1C=C2N(C)C(=O)CC[C@]2(C)C2CC[C@]3(C)C(C(C)CCCC(C)C)CCC3C21 (stereo not given in full) | 5.67 | 8.02
CC(C)CCCC(C)C1CCC2C3C(CC[C@]12C)[C@@]1(C)CCC(=O)N(C)C1C[C@@H]3c1ccccc1 (stereo not given in full) | 6.37 | 6.87
CC(C)CCCC(C)C1CCC2C3CC=C4NC(=O)CC[C@]4(C)C3CC[C@]12C (stereo not given in full) |  | 7.72
C[C@]12CCC3C(CNC4=CC(=O)CC[C@@]43C)C1CCC2C(=O)NC(c1ccccc1)c1ccccc1 (stereo not given in full) | > 10.00 | 6.73
